G6PDH CS = L. mesenteroides G6PDH inhibition counter-screen; Purified L. mesenteroides G6PDH, diaphorase/resazurin coupled fluorescence, 45 min; inhibition, % at 5 µM; 0.12% of 200,000 active; in the data active means inhibition above about 50%
Diaph inh CS = counter-screen for diaphorase-based assays: diaphorase inhibitors and chemical oxidizers. diaphorase resazurin-to-resorufin fluorescence, NADH, 16 min; bacterial (C. kluyveri) enzyme, not human. inhibition, % at 20 µM. 0.69% of 190,000 active. AID 1217;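 active means primary screen inhibition at 20 µM above a set limit, cut at about 50% in these data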;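 further: plate controls were DMSO with full reaction for no effect and wells lacking NADH for full effect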
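System: Diaphorase enzyme from Clostridium kluyveri | Amount: Enzyme working solution with 0.14 U/mL diaphorase | Benchmarks: No-NADH positive control and DMSO neutral control | Signal: Fluorescence of resorufin formed from resazurin, Ex 544/Em 590 nm | Schedule: 16-min room-temperature incubation before reading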
PfGluPho inh = PfG6PD (Plasmodium falciparum) enzyme inhibition; 0.78% of 350,000 active; PfGluPho enzyme, NADPH resazurin-diaphorase fluorescence; inhibition, % at 20 µM;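 active means inhibition reaching at least a set limit at 20 µM in the primary screen, cut at about 59% in these data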;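 further: 0% = DMSO wells with substrate and 100% = DMSO wells lacking glucose-6-phosphate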
Diaphorase act = counter-screen for diaphorase-based assays: diaphorase activators and chemical reducers. activation factor at 20 µM. 0.005% of 190,000 active. Diaphorase/resazurin coupled assay, resorufin fluorescence, 16 min; hits give high values; 1 = vehicle wells, 0 = NADH-free wells. AID 1229;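 active means diaphorase activity raised at least twofold by the compound at 20 µM; inactive means activation factor below 2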
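Material: purified diaphorase enzyme from Clostridium kluyveri; Also added: 0.114 mM NADH and 0.1 mM resazurin, final amounts; Doses: single compound dose of 20 µM, 1% DMSO final; Times: 16 min enzyme reaction, ambient temperature; Detection: resorufin fluorescence, excitation 544 nm, emission 590 nm; Measure: increased resorufin signal from activators or reducing compounds.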
HKDC1 inh = blocks human hexokinase HKDC1 activity; Q2TB90; inhibition, % at 20 µM; recombinant HKDC1, G6PDH/diaphorase resazurin coupled fluorescence; 0.16% of 340,000 active; AID 493160;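 active means inhibition above about 35% when tested at 20 µM, limit read from the data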;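 further: plate controls were DMSO wells with enzyme for no effect and DMSO wells lacking enzyme for full effect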
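System: Recombinant HKDC1 hexokinase | Amount: HKDC1 at 5 µg/mL | Reagent: Glucose with 1 mM ATP | Doses: Single 20 µM dose | Incubation: Reaction time 90 min, room temperature, protected from light | Signal: Coupled resazurin fluorescence, excitation 525 nm, emission 613 nm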
PfGluPho conf = confirmation of Plasmodium falciparum G6PD inhibitors. recombinant PfGluPho, NADPH-diaphorase-resazurin fluorescence. AID 504753. shares compounds with PfGluPho inh. inhibition, % at 20 µM. 34% of 2,400 active;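 active means inhibition of at least 50% at 20 µM in any single replicate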;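 further: 0% = DMSO with substrate and 100% = DMSO lacking glucose-6-phosphate substrate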
Diaphorase 10uM = counter-screen for P. falciparum G6PD inhibitors: diaphorase inhibitors, oxidizers. AID 504862. inhibition, % at 20 µM. shares compounds with PfGluPho inh. diaphorase-coupled resazurin reduction, fluorescence, NADPH 10 uM. 39% of 820 active;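 active means average inhibition reaching 50% or more with the compound at 20 µM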;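 further: resorufin red fluorescence formed as diaphorase reduces resazurin using NADPH; 0% = DMSO with enzyme and 100% = DMSO without enzyme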
Diaph ctr 30uM = counter-screen for P. falciparum G6PD inhibitors: diaphorase inhibitors, oxidizers; shares compounds with PfGluPho inh; Diaphorase/resazurin coupled assay, resorufin fluorescence, 30 uM NADPH; inhibition, % at 20 µM; 29% of 820 active; AID 504863;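 active means inhibition averaging 50% or more, tested at 20 µM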;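 further: 0% = DMSO with enzyme and 100% = DMSO wells lacking diaphorase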
* marks the source's active call; other numbers are inactive results; x = not tested or not shown. In the library only some 1.3% were active in any assay of this set; here they are far more common.

SMILES	G6PDH CS	Diaph inh CS	PfGluPho inh	Diaphorase act	HKDC1 inh	PfGluPho conf	others
COc1ccc(OC)c(CCNC(=O)Cn2sc3nc(C)cc(C)c3c2=O)c1	-2	6	x	0.9	x	x
CSc1ccc(C2Nc3cccc4cccc(c34)N2)cc1	x	x	64*	x	6	7
O=C(CSCc1ccc(Cl)cc1)N/N=C/c1ccccc1	-2	16	118*	0.8	4	93*	Diaphorase 10uM=90*;Diaph ctr 30uM=80*
CCCc1cc(C(=O)Nc2cccc([N+](=O)[O-])c2)cs1	x	x	81*	x	-1	12
Cc1cc(C)nc(NNS(=O)(=O)c2ccc(Cl)cc2)n1	x	x	59*	x	1	13
CC1(C)CN(Cc2ccccc2)C(=O)[C@H]1CC(=O)Nc1ccc(Br)cc1	x	x	-5	x	x	x
CC(=O)N1CCN(S(=O)(=O)c2cccc(C(=O)NNC(=O)c3ccc(Br)cc3)c2)CC1	x	x	-16	x	-2	x
CCc1nnc(NC(=O)c2ccc(Cl)nc2)s1	4	12	78*	0.9	-2	57*	Diaphorase 10uM=49;Diaph ctr 30uM=41
CC1CCc2[nH]c3ccc(C(=O)N(C)CC(=O)Nc4ccccc4Br)cc3c2C1 (stereo not drawn)	x	x	90*	x	11	47
COc1cccc(C(=O)Nc2ccc(Cl)c(C(F)(F)F)c2)c1	-22	20	65*	0.8	3	-15
COc1ccc(OC)c(/C=N/NC(=O)c2c(C)nc3ccc(C)cn23)c1	x	x	62*	x	-2	43
Cc1cc(C)nc(NS(=O)(=O)c2ccccc2)n1	3	11	0	0.9	5	x
COc1ccc(C(c2sc3nc(C)nn3c2O)N2CCc3ccccc3C2)cc1 (stereo not drawn)	-3	5	59*	0.9	-3	-21
Clc1ss/c(=N\c2ccccn2)c1Cl	-12	2	64*	1	-7	-6
O=C(COC(=O)c1ccc2c(c1[N+](=O)[O-])C(=O)c1ccccc1C2=O)NC1CC1	55*	27	60*	0.7	25	54*	Diaphorase 10uM=26;Diaph ctr 30uM=28
O=C1S/C(=C/c2ccc(N3CCOCC3)o2)C(=O)N1Cc1ccc(F)cc1	7	28	44	0.7	-1	x
O=C1CCN(S(=O)(=O)c2ccccc2)N1	19	0	9	1	-8	x
COc1ccccc1-c1noc2ncnc(Nc3cccc(C)c3C)c12	x	x	-3	x	-2	x
Cc1ccc(C)c(NC(=O)CN(C)C(=O)c2ccc3[nH]c4c(c3c2)CC(C)CC4)c1 (stereo not drawn)	x	x	70*	x	1	20
COc1ccc(N=Cc2[nH]c3ccccc3c2O)cc1	4	40	59*	0.6	-1	15
CNC[C@@H]1Oc2cc(Br)ccc2S(=O)(=O)N([C@@H](C)CO)C[C@@H]1C	x	x	9	x	x	x
Cc1cccc(/N=C/c2c(O)[nH]c3ccccc23)n1	4	9	65*	0.9	-4	15
Cc1ccc(NC(=O)c2ccc3nc(N4CCOCC4)sc3c2)c(Cl)c1	x	x	20	x	0	x
Oc1ccc(N2CCN(C(c3cccs3)c3nnnn3CCc3ccccc3)CC2)cc1 (stereo not drawn)	-6	26	66*	0.7	5	8
CCC1CCc2sc(C(=O)OCC(=O)N(CCOC)c3c(N)n(Cc4ccccc4)c(=O)[nH]c3=O)cc2C1 (stereo not drawn)	x	x	-8	x	0	x
O=S(=O)(Nc1cccc2cccnc12)c1ccccc1	x	x	96*	x	15	52*	Diaphorase 10uM=61*;Diaph ctr 30uM=40

Assay outcomes (PubChem)
